Laboratory results: article PMC6062249 (Toxicology Research, 2016)
Where two headings read alike, the source gives them in different places.

Key:
HaCaT cells = assay: Alamar Blue cell viability assay; type: cell-based, human; details: 10 μM, alone or with TCDD 5 nM, 24 h
Method in brief: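 HaCaT keratinocytes were grown in DMEM with 10% FBS at 37 °C, 5% CO2, seeded at 1 × 10^4 cells/well and cultured 3 d to high confluency. Cells were exposed in fresh DMEM to test compound alone or with TCDD (5 nM), with 0.1–0.18% DMSO as solvent control. Afterwards, 10% AlamarBlue in DMEM was added for 1 h at 37 °C and fluorescence read at 560/590 nm. Viability is given as % of DMSO control, from three separate experiments.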

human recombinant CYP1A1 = biological target: T1, human recombinant CYP1A1 (Homo sapiens, UniProt P04798); assay: EROD activity of microsomes containing human recombinant CYP1A1; type: biochemical
T1 sequence (P04798 1-512): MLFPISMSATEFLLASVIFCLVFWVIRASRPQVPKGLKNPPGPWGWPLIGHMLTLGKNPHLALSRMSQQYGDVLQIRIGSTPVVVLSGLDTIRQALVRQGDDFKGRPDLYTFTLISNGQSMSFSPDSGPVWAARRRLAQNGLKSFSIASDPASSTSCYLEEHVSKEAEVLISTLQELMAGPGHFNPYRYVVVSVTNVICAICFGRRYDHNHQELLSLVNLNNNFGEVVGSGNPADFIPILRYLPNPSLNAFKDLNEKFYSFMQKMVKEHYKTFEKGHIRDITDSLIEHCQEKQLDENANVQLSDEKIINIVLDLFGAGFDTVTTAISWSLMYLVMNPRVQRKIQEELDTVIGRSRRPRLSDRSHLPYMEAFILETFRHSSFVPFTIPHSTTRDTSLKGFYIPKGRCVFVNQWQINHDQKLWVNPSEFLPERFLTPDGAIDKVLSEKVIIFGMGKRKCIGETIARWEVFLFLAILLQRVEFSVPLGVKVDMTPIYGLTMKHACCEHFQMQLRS
Method in brief: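 Microsomes containing recombinant human CYP1A1 (2.5 nM) with NADPH-P450 reductase were pre-incubated 5 min with test compound (0.00064–20 μM) or DMSO (final <0.5%). 7-Ethoxyresorufin (0.5 μM) and NADPH (0.4 mM) were then added. Resorufin formation was followed kinetically at 535/590 nm, every 2 s, in triplicate. DMSO control was set as 100% and the no-NADPH reaction as 0%; IC50 was fitted by nonlinear regression.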

[1] = tested on: CYP1A1 mRNA in HaCaT cells; assay: CYP1A1 gene expression by qRT-PCR in HaCaT cells, single exposure; type: cell-based, human; details: 6 h; for reduction of CYP1A1 mRNA levels compared to DMSO control: dose-dependent, 0.1-10 μM
Method in brief: (§1)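 Confluent HaCaT cells (seeded 1 × 10^4/well, grown 3 d) were exposed in fresh DMEM to 0.1, 1.0 or 10 μM test compound or DMSO for 6 h. One-step SYBR Green RT-PCR used cell lysate directly with 200 nM primers. Cycling was 48 °C 30 min, 95 °C 10 min, then 40 × (95 °C 15 s, 60 °C 1 min), with melt curve. Expression is 2^–ΔΔCt normalized to B2M; three experiments in duplicate. Calls required p < 0.05 (two-way ANOVA, Bonferroni) and >2-fold versus DMSO; strong inducer was ≥20-fold.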

[2] = tested on: CYP1B1 mRNA in HaCaT cells; assay: CYP1B1 gene expression by qRT-PCR in HaCaT cells, single exposure; type: cell-based, human; details: 6 h; for reduction of CYP1B1 mRNA levels compared to DMSO control: dose-dependent, 0.1-10 μM
Method in brief: as §1

[3] = tested on: TCDD induced CYP1-dependent EROD activity in HaCaT cells; assay: TCDD-induced cellular EROD activity in HaCaT cells, co-exposure with oxy-PAH; type: cell-based, human; details: TCDD 5 nM + 0.1-10 μM oxy-PAH, 6, 12, 24 h
Method in brief: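 Confluent HaCaT cells were co-exposed to TCDD (5 nM) alone or with 0.1, 1.0 or 10 μM test compound for 6, 12 and 24 h. After a PBS rinse, cells were incubated 20 min at 37 °C with 2 μM 7-ethoxyresorufin in 50 mM sodium phosphate, pH 8.0, and stopped with cold fluorescamine. Resorufin (535/590 nm) was read in triplicate and normalized to fluorescamine protein signal. Activity is % of TCDD alone.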

[4] = tested on: TCDD induced CYP1B1 mRNA in HaCaT cells; assay: TCDD-induced CYP1B1 mRNA in HaCaT cells, co-exposure with oxy-PAH; type: cell-based, human; details: TCDD 5 nM + 1 μM oxy-PAH, 6 h
Method in brief: (§2)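 Confluent HaCaT cells were exposed for 6 h to TCDD (5 nM) alone or with 0.1, 1.0 or 10 μM test compound. CYP1A1 and CYP1B1 mRNA were measured by one-step SYBR Green RT-PCR on cell lysate with 200 nM primers. Quantification used 2^–ΔΔCt with B2M as reference; three experiments in duplicate. Levels are % of TCDD-alone mRNA (100%). Strong inhibitor meant p < 0.05 at ≤1 μM; inhibitor meant p < 0.05 at 10 μM (two-way ANOVA, Bonferroni).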

[5] = tested on: TCDD induced CYP1A1 mRNA in HaCaT cells; assay: TCDD-induced CYP1A1 mRNA in HaCaT cells, co-exposure with oxy-PAH; type: cell-based, human; details: TCDD 5 nM + 1 μM oxy-PAH, 6 h
Method in brief: as §2

[6] = tested on: CYP1-dependent EROD activity in HaCaT cells; assay: Cellular CYP1-dependent EROD activity in HaCaT cells, single exposure; type: cell-based, human; details: HaCaT cells, 0.1, 1.0 or 10 μM, 3-48 h
Method in brief: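 Confluent HaCaT cells were exposed to 0.1, 1.0 or 10 μM test compound, B[a]P or DMSO for 3, 6, 24 and 48 h. Medium was removed and cells rinsed with PBS, then incubated 20 min at 37 °C with 2 μM 7-ethoxyresorufin in 50 mM sodium phosphate, pH 8.0. The reaction was stopped with cold fluorescamine (0.15 mg/mL in acetonitrile). Resorufin was read at 535/590 nm in triplicate and normalized to protein (fluorescamine, 390/485 nm).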

[7] = tested on: TCDD induced CYP1 mRNA (CYP1A1 and 1B1) in HaCaT cells; assay: TCDD-induced CYP1 mRNA; type: cell-based, human; details: TCDD 5 nM + 0.1-10 μM oxy-PAH, 6 h
Method in brief: as §2

CYP1 = details: read-out: reported IC50 values, CYP1 inhibition; cited from earlier work
[8] = IC50, inhibition of CYP1A1-mediated EROD activity, human recombinant CYP1A1 2.5 nM, 7-ethoxyresorufin 0.5 μM, NADPH 0.4 mM, 5 min pre-incubation

O=C1C(=O)c2ccccc2-c2ccccc21 [9,10-PQ, phenanthrene-9,10-quinone]
cytotoxicity (Alamar Blue viability, in words) (HaCaT cells): increased cytotoxicity

O=C1c2ccccc2C(=O)c2ccccc21 [9,10-AQ, anthracene-9,10-quinone]
IC50 (human recombinant CYP1A1; [8]): > 10000 nM | reduction of CYP1A1 mRNA levels compared to DMSO control [1]: up to 15 fold | reduction of CYP1B1 mRNA levels compared to DMSO control [2]: up to 15 fold | inhibition of TCDD-mediated EROD activity (in words) [3]: significant inhibition

O=C1c2cccc3ccc4ccc5cccc1c5c4c23 [6H-BPO, 6H-benzo[cd]pyren-6-one]
reduction of CYP1A1 mRNA levels compared to DMSO control [1]: up to 15 fold | reduction of CYP1B1 mRNA levels compared to DMSO control [2]: up to 15 fold | inhibition of TCDD-mediated EROD activity (in words) [3]: significant inhibition | cytotoxicity (Alamar Blue viability, in words) (HaCaT cells): not associated with increased cytotoxicity | reduction of TCDD-induced CYP1B1 mRNA levels [4]: around 50% | reduction of TCDD-induced CYP1A1 mRNA levels [5]: around 50% | induction of cellular EROD activity (in words) [6]: significantly increased levels of enzyme activity compared to the DMSO control but lower than B[a]P

O=C1C=Cc2cccc3cccc1c23 [1H-PHO, 1H-phenalen-1-one]
IC50 (human recombinant CYP1A1; [8]): > 10000 nM

O=C1c2ccccc2-c2ccc3ccccc3c21 [BFLO, benzo[a]fluorenone]
IC50 (human recombinant CYP1A1; read-out: IC50, inhibition of CYP1A1-mediated EROD activity, human recombinant CYP1A1 2.5 nM, 7-ethoxyresorufin 0.5 μM, NADPH 0.4 mM, 5 min pre-incubation): 61 nM | increase of CYP1A1 mRNA levels compared to DMSO control ([1]; 0.1-10 μM oxy-PAH): up to 60 fold | increase of CYP1B1 mRNA levels compared to DMSO control ([2]; 0.1-10 μM oxy-PAH): ≤ 40 fold | inhibition of TCDD-mediated EROD activity (in words) [3]: most potent inhibitors | reduction of TCDD-induced CYP1B1 mRNA levels [4]: around 50% | reduction of TCDD-induced CYP1A1 mRNA levels [5]: around 50%

O=C1CCc2ccccc21 [1-INO, 1-Indanone]
IC50 (human recombinant CYP1A1; [8]): > 10000 nM

O=C1c2ccccc2-c2cccc3cccc1c23 [7H-BAO, 7H-benz[de]anthracene-7-one]
IC50 (human recombinant CYP1A1; [8]): 770 nM

O=C1C=CC(=O)c2c1ccc1c2ccc2ccccc21 [1,4-CHRQ, chrysene-1,4-quinone]
IC50 (human recombinant CYP1A1; [8]): 6200 nM | increase of CYP1A1 mRNA levels compared to DMSO control ([1]; 0.1-10 μM oxy-PAH): up to 60 fold | increase of CYP1B1 mRNA levels compared to DMSO control ([2]; 0.1-10 μM oxy-PAH): ≤ 40 fold | induction of cellular EROD activity (in words) [6]: did not induce EROD activity | effect on TCDD-induced CYP1A1 and 1B1 expression levels (in words) [7]: no effect at all

Cc1ccc2c(c1)C(=O)c1ccccc1C2=O [2-MAQ, 2-methylanthracene-9,10-quinone]
induction of cellular EROD activity (in words) [6]: significantly increased levels of enzyme activity compared to the DMSO control but lower than B[a]P

O=C1c2ccccc2C(=O)c2cc3ccccc3cc21 [5,12-NQ, naphthacene-5,12-quinone]
increase of CYP1A1 mRNA levels compared to DMSO control ([1]; 0.1-10 μM oxy-PAH): up to 60 fold | increase of CYP1B1 mRNA levels compared to DMSO control ([2]; 0.1-10 μM oxy-PAH): ≤ 40 fold | inhibition of TCDD-mediated EROD activity (in words) [3]: significant inhibition | effect on TCDD-induced CYP1A1 and 1B1 expression levels (in words) [7]: no effect at all

O=C1c2ccccc2C(=O)c2c1ccc1ccccc21 [7,12-BAQ, benz[a]anthracene-7,12-quinone]
IC50 (human recombinant CYP1A1; [8]): 37 nM | increase of CYP1A1 mRNA levels compared to DMSO control ([1]; 0.1-10 μM oxy-PAH): up to 60 fold | increase of CYP1B1 mRNA levels compared to DMSO control ([2]; 0.1-10 μM oxy-PAH): ≤ 40 fold | inhibition of TCDD-mediated EROD activity (in words) [3]: most potent inhibitors | effect on TCDD-induced CYP1A1 and 1B1 expression levels (in words) [7]: no effect at all

c1ccc2c(c1)ccc1nc3ccc4ccccc4c3cc12 [dibenz[a,j]acridine]
IC50 (CYP1): < 100 nM

O=c1cc(-c2ccccc2)oc2c1ccc1ccccc12 [αNF, α-Naphthoflavone]
IC50 (CYP1): < 100 nM

c1cc2ccc3cccc4ccc(c1)c2c34 [pyrene]
IC50 (CYP1): < 100 nM

Cc1cc2c(cc1C)C(=O)c1ccccc1C2=O [2,3-DMAQ, 2,3-dimethylanthracene-9,10-quinone]
IC50 (human recombinant CYP1A1; [8]): 2100 nM | inhibition of TCDD-mediated EROD activity (in words) [3]: significant inhibition | reduction of TCDD-induced CYP1B1 mRNA levels [4]: around 50% | reduction of TCDD-induced CYP1A1 mRNA levels [5]: around 50% | induction of cellular EROD activity (in words) [6]: significantly increased levels of enzyme activity compared to the DMSO control but lower than B[a]P

c1ccc2cc3c(ccc4ccccc43)cc2c1 [benz[a]anthracene]
IC50 (CYP1): < 100 nM

O=C1c2ccccc2-c2ccccc21 [9-FLO, 9-fluorenone]
IC50 (human recombinant CYP1A1; [8]): 3000 nM

O=c1c2cccc3ccc4cccc1c4c32 [4H-CPO, 4H-Cyclopenta[def]phenanthrene-4-one]
IC50 (human recombinant CYP1A1; [8]): 320 nM | reduction of CYP1A1 mRNA levels compared to DMSO control [1]: up to 15 fold | reduction of CYP1B1 mRNA levels compared to DMSO control [2]: up to 15 fold | induction of cellular EROD activity (in words) [6]: significantly increased levels of enzyme activity compared to the DMSO control but lower than B[a]P

O=C1C(=O)c2cccc3cccc1c23 [1,2-ACNQ, acenaphthylene-1,2-quinone]
IC50 (human recombinant CYP1A1; [8]): > 10000 nM

Clc1cc2c(cc1Cl)Oc1cc(Cl)c(Cl)cc1O2 [TCDD, 2,3,7,8-Tetrachlorodibenzo-p-dioxin, reference compound]
increase of CYP1A1 mRNA levels compared to DMSO control ([1]; TCDD alone 5 nM): 138 fold | increase of CYP1B1 mRNA levels compared to DMSO control ([2]; TCDD alone 5 nM): 36 fold
